Source: PubChem BioAssay (several laboratories)
Dynein cargo inh = dynein cargo transport inhibition | 3617.4 mouse cells, GR-EGFP nuclear translocation imaging; test concentration mostly 20 µM; stimulated with dexamethasone, 1 µM; active compounds read low | z-score, hits read low | 220,000 tested, 0.47% active | AID 1381;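 active means plate z-score of nuclear minus cytoplasmic receptor signal below a set negative limit, without overly bright fluorescence or cell loss, cut at about -3.5 in these data, passing the limit was not always enough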;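 further: z-score of nuclear minus cytoplasmic ring GR-EGFP intensity difference per well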
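Buffer or medium – tet-free medium with charcoal-stripped serum · Signal – automated 10x imaging of fixed Hoechst-stained cells · Also added – dexamethasone agonist, 1.0 µM final, for 30 min · Incubation – induction 48 h, compound 1 h, agonist 30 min · Read-out – GR-EGFP nuclear translocation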
Rad51 HR inh = Rad51 (human) homologous recombination inhibition; Q06609; inhibition, % at 10 µM; hRad51 DNA strand exchange, fluorescence dequenching; 200,000 tested, 0.085% active;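 active means inhibition above 40% at the single screening dose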
Target sequence (Q06609 whole entry, looked up): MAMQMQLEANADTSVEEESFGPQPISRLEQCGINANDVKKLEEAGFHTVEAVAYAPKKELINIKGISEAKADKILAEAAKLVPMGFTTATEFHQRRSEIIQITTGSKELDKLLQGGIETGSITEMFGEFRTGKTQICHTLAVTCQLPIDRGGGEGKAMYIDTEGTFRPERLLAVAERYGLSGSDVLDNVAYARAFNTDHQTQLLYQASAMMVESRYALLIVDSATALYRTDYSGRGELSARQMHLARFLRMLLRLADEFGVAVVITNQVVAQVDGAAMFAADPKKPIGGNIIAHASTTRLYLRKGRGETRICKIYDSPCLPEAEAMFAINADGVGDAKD
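Material: hRad51 filaments on single-stranded DNA; Reagent: Donor/quencher-labelled 47-bp dsDNA substrate; Compound: 10 µM final, single point; Schedule: 37 °C 15-min filament assembly, 30-min compound preincubation, 15-min exchange; Technique: FRET fluorescence, excitation 485 nm, emission 520 nm; Benchmarks: control wells and blank wells on each plate.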
Tb hexokinase = blocks Trypanosoma brucei hexokinase 1 activity. recombinant TbHK1, G6PDH-coupled NADH A340. inhibition, % at 10 µM. 220,000 tested, 0.11% active. AID 1430;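 active means inhibition of 50% or more in the single-dose primary screen; inactive means inhibition below 50%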
b-catenin transl = beta-catenin nuclear translocation modulation; HeLa beta-catenin nuclear translocation, immunofluorescence imaging; nuclear translocation activity, % at 5 µM; 190,000 tested, 0.3% active;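 active means nuclear translocation activity above 50% at 5 µM, with a well cell count of 50 or more; inconclusive means wells under 50 cells across six images, flagged as toxic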;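 further: per-cell ratio of nuclear to cytoplasmic median beta-catenin stain intensity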
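Read-out: Nuclear/cytoplasmic beta-catenin signal ratio, % activation | Assay system: Human HeLa cell line | Times: 24 h compound exposure at 37°C, 5% CO2 | Signal: Fluorescence imaging of beta-catenin antibody stain plus DAPI | Dosing: 5 µM primary, 0.02–20 µM confirmation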
MT stabilize HCS = microtubule stabilization, imaging screen; HeLa tubulin immunostaining HCS, 24 h; share of cells brighter than vehicle mean+2SD; % tubulin-high responders, % at 10 µM; 200,000 tested, 0.83% active; AID 2205;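 active means plate Z-score above 3 for both tubulin-high and condensed-nucleus cell shares, with cell loss under 80%, at 10 µM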;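 further: anti alpha tubulin signal scored within the nucleus-defined area of each cell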
Of the large screens only hits and unclear results are named; the others gave an inactive call; ! = a repeat was not active. Compounds with a hit are over-represented: about 1.5% of the library has one in this group of screens.

Fc1cccc(CSc2ccc3nnc(-c4ccccn4)n3n2)c1	none
Cc1ccc(C=C2C(Cl)=C(Cl)C(Cl)=C2Cl)cc1	Dynein cargo inh -6.2 (no result: MT stabilize HCS)
CCCCCc1ccc(OCCCC[n+]2ccc(C)cc2)c(CCCCC)c1	none (no result: MT stabilize HCS)
COc1cc(NC(=O)c2ccc3c(c2)OCO3)c2ncccc2c1	none
CCOc1ccc(NC(=O)Nc2cccn(Cc3ccccc3)c2=O)cc1	Rad51 HR inh 41
Cc1nn(C)c(Cl)c1C(=O)NCC(=O)NCc1ccccc1	Rad51 HR inh 42
O=C(Nc1ccccc1Br)c1ccccc1-c1ccccc1	b-catenin transl 58, MT stabilize HCS 15
CCOC(=O)c1ccc(NC(=O)Cn2ncc(Cl)c(Cl)c2=O)cc1	Dynein cargo inh -4.2 (no result: b-catenin transl)
CCOc1ccccc1NC1c2ccccc2C(=O)N1c1cccnc1 (stereo unspecified)	none (no result: b-catenin transl)
O=C(NCc1cccs1)C1CCN(c2ccc(S(=O)(=O)N3CCOCC3)cc2Cl)CC1	b-catenin transl 106, MT stabilize HCS 27
O=C(c1ccc(F)cc1)N1CCN(c2ccc([N+](=O)[O-])c(N3CCOCC3)c2)CC1	none (no result: b-catenin transl)
COCc1cc(Sc2ccc(Cl)cc2)nc(C)n1	none
Cc1ccc(C(=O)COC(=O)c2cccc(NC(=O)c3ccc([N+](=O)[O-])cc3[N+](=O)[O-])c2)cc1	MT stabilize HCS 34 (no result: b-catenin transl)
CCCN1CCC(=NNc2ccc(S(=O)(=O)N(CC)CC)cc2[N+](=O)[O-])CC1	b-catenin transl 112
Cc1cccc(N2CCN(C(=S)Nc3ccc4nc(N5CCOCC5)cc(C)c4c3)CC2C)c1 (stereo unspecified)	none
Cc1nn(-c2ccccc2)c(Cl)c1/C=C1/C(=N)N2N=C(C(C)C)SC2=NC1=O	MT stabilize HCS 9.9
CCc1ccccc1NC(=S)N1N=CCC1c1ccccc1 (stereo unspecified)	none
Cc1ccc(NC(=O)CCC(=O)OCC(=O)c2ccc(Oc3ccc([N+](=O)[O-])cc3)cc2)cc1C	none (no result: Rad51 HR inh)
COc1ccc(CCN(Cc2cc3cc4c(cc3[nH]c2=O)OCO4)C(C)=O)cc1OC	none (no result: Dynein cargo inh, Rad51 HR inh, Tb hexokinase, MT stabilize HCS)
O=C(Nc1ccccc1)c1cc(N2CCOCC2)nc2ccccc12	none
O=C(N/N=C/c1ccc(F)cc1)c1cc(-c2ccco2)nc2ccccc12	b-catenin transl 53 (no result: Rad51 HR inh)
COCCNC(=O)C(c1cccs1)N(C(=O)Cn1nnc2ccccc21)c1ccccc1 (stereo unspecified)	none
COc1ccc(OC)c(/C=N/NC(=O)C(=O)N2CCCC2)c1	none
Cn1c2c(c(=O)[nH]c1=O)C(c1cccc(O)c1)C1=C(N2)c2ccccc2C1=O (stereo unspecified)	MT stabilize HCS 20
COc1ccc(/C=c2/sc3n(c2=O)C(c2ccccc2OC)C2=C(N=3)c3ccccc3CC2)cc1O (stereo unspecified)	MT stabilize HCS 33
Cc1cc(NC(=O)CSc2nc(-c3ccco3)cc(C(F)(F)F)n2)no1	MT stabilize HCS 39
C=CCNc1cnn(CC(C)=O)c(=O)c1Br	none
COc1ccc(OCC(=O)N(C)Cc2ccccc2)cc1	none
C(=C\c1ccccc1)/CSc1nnc(-c2ccccn2)n1Cc1ccco1	b-catenin transl 53, MT stabilize HCS 29
CCOc1ccc(-c2nnc(SCC(=O)N(CC)CC)n2N)cc1	none
CSc1cccc(NC(=O)c2ccccn2)c1	none
CCOC(=O)c1ccc(N=c2sc(C(=O)OC)cc(=O)n2CCCN2CCOCC2)cc1	Dynein cargo inh -3.6!
O=C(Cn1c(C(F)(F)F)nc2ccccc21)Oc1cccc(C(F)(F)F)c1	Dynein cargo inh -4.2
CC(/C=N/NC(=O)CSc1nc2ccccc2n1C)=C\c1ccco1	MT stabilize HCS 17
COc1ccc(Oc2cnc3ccccc3n2)cc1	none
O=C(NC1CCCCC1)C(c1ccncc1)N(Cc1ccccc1)C(=O)c1ccc(-c2ccccc2)[nH]1 (stereo unspecified)	none (no result: Rad51 HR inh)
CCCC(NCC(O)COc1ccc(-c2ccccc2)cc1)c1ccccc1 (stereo unspecified)	MT stabilize HCS 22
Cc1ccc(N=C2NC(=O)/C(=C/c3cccn3C)S2)cc1	b-catenin transl 65 (no result: MT stabilize HCS)
CC(=O)N(C)N(C)c1cc(C)nc(N)n1	none (no result: MT stabilize HCS)
COc1ccc(CCNC(=O)[C@@H]2C[C@H]2c2ccccc2)cc1OC	none
CCOc1ccccc1C(=O)Nc1nnc(COC)s1	none
COc1ccc(S(=O)(=O)N2CCCCC2)cc1NC(=O)CN1CCN(C(C)=O)CC1	none
COc1ccc(CN2CCN(S(=O)(=O)c3ccccc3)CC2)cc1Br	none
CC(/C=N/NC(=O)c1cc(-c2ccncc2)nc2ccccc12)=C\c1ccco1	MT stabilize HCS 16 (no result: Rad51 HR inh)
COc1ccc(S(=O)(=O)N2c3ccccc3OCC2C)cc1 (stereo unspecified)	b-catenin transl 111, MT stabilize HCS 18
O=C(c1ccccc1-c1ccccc1)N1CCN(c2ccccn2)CC1	b-catenin transl 66, MT stabilize HCS 43 (no result: Rad51 HR inh)
Oc1ccc(O)c(Cc2nc3ccccc3s2)c1	MT stabilize HCS 13
c1ccc(CNc2ncnc3c2cnn3-c2ccccc2)cc1	MT stabilize HCS 54
N#Cc1c(C(F)(F)F)cc(-c2ccc(Cl)c(Cl)c2)nc1SCCN1CCOCC1	none (no result: Rad51 HR inh)
COc1ccccc1Nc1ccc(C(=O)NCc2cccs2)cn1	none
O=C(c1ccc(Cl)s1)N1CCCC1	none (no result: b-catenin transl)
CCN(CC(=O)NCc1ccc(F)cc1)Cc1nc2ccccc2c(=O)[nH]1	none
C=CCNC(=S)NN(c1ccccc1)c1ccccc1	none
Cc1cc2c(cc1C)C(c1cc(Br)ccc1F)CC(=O)N2 (stereo unspecified)	MT stabilize HCS 27 (no result: Rad51 HR inh)
CCOC(=O)C1=C(Cc2ccc(F)cc2)C(=O)c2ccccc2C1=O	none (no result: b-catenin transl)
Cc1ccccc1C(=O)N1CCN(c2ccccn2)CC1	none
COc1cccc(C(=O)Nc2ncc3c(n2)CC(c2ccc(OC)cc2OC)CC3=O)c1 (stereo unspecified)	b-catenin transl 73
Cc1cc(Cl)ccc1OCC(=O)N(Cc1ccco1)C1CCS(=O)(=O)C1 (stereo unspecified)	none (no result: MT stabilize HCS)
Cc1ccc(Cc2c(C)nc3nc(SCC(=O)NCc4ccco4)nn3c2C)cc1	b-catenin transl 156, MT stabilize HCS 22
Cc1ccc(C(=O)Nc2ncc(Cc3ccc(SC(F)F)cc3)s2)cc1	b-catenin transl 135
COc1ccc(/C=C/C(=O)NC(=S)NNC(=O)c2ccco2)cc1OC	none (no result: MT stabilize HCS)
COc1cc(/C=C/C(=O)c2ccc(O)cc2)ccc1OCC#N	MT stabilize HCS 11
C(=C\c1nc2ccccc2[nH]1)/c1ccccc1	MT stabilize HCS 41 (no result: b-catenin transl)
C=CCSc1nc2[nH]ncc2c(=O)[nH]1	none
COc1ccc(Nc2nc(N)nc(CCl)n2)cc1	none (no result: MT stabilize HCS)
